Assay results taken from ChEMBL document CHEMBL1135702, “Antitumor polycyclic acridines. 8.(1) Synthesis and telomerase-inhibitory activity of methylated pentacyclic acridinium salts” (J Med Chem, 2002).
pIC50: −log10 of the molar value.

Columns and labels:
[1] = Selectivity index (GI50/Telomerase IC50)
[2] = Growth inhibition in the NCI 60 cell panel; format: functional; details: Homo sapiens
[3] = target: Telomerase reverse transcriptase (Homo sapiens, UniProt O14746); assay: Inhibition of telomerase activity using TRAP assay
Procedure, shortened: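 Telomerase came from lysates of exponentially growing A2780 cells (CHAPS buffer, 30 min on ice, 0.1 mM AEBSF), using 40 ng protein. TS primer was extended in TRAP buffer (pH 8.3, 68 mM KCl) with 50 μM dNTPs and [α-³²P]dCTP, compound at various final concentrations, for 20 min at 25 °C. After 85 °C inactivation, the CX primer was added with Taq for 31 PCR cycles. Products were read by phosphoimaging or scintillation counting.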

Sequence of Telomerase reverse transcriptase (O14746 whole entry): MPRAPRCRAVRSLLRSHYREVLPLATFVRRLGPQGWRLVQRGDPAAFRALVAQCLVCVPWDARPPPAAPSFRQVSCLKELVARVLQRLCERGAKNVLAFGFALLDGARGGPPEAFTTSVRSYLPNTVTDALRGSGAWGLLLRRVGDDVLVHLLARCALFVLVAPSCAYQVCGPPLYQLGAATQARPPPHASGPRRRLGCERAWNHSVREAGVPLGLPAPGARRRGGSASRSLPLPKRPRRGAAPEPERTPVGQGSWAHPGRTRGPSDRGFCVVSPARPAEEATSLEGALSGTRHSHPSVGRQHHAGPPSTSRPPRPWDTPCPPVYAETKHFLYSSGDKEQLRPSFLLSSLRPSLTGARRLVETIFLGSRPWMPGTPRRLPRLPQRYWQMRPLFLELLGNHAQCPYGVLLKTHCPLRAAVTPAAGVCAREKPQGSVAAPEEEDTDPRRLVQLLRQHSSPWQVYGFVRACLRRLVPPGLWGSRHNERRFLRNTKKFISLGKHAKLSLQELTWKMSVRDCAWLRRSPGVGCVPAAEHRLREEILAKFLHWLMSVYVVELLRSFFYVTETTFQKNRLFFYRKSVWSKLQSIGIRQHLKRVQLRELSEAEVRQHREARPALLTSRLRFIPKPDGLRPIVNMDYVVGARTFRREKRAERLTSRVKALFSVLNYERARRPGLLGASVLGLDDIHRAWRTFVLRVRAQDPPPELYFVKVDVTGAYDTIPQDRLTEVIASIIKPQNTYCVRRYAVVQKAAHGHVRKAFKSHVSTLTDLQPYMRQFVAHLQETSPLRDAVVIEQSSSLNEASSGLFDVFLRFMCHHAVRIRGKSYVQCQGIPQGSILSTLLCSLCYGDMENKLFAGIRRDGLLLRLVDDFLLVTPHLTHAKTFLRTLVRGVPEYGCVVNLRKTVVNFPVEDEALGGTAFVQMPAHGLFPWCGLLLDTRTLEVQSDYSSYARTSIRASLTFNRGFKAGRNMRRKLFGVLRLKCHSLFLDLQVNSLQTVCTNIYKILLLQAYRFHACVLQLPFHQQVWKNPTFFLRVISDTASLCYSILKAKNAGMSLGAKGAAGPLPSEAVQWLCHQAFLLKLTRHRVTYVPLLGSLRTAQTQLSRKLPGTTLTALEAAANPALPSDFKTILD

SMILES	SI [1]	GI50 [2] [nM]	pIC50 [3]
Cc1ccc2c(c1)-c1c3c(cc(C)cc3c3cc(C)ccc3[n+]1C)N2C	1.8	410	6.60
CCN1c2ccccc2-c2c3c1cc(C)cc3c1ccccc1[n+]2CC	0.5	1100	5.70
Cc1cc2c3c([n+](C)c4ccc(F)cc4c3c1)-c1cc(F)ccc1N2C	40	13200	6.48
c1ccc2c(c1)Nc1cccc3cc4[n+](c-2c13)CCC4	–	90	–
Cc1cc2c3c([n+](C)c4ccc(Cl)cc4c3c1)-c1cc(Cl)ccc1N2C	17	4170	6.60
CN1c2ccccc2-c2c3c1cccc3c1ccccc1[n+]2C	–	–	6.42
Cc1cc2c3c([n+](C)c4ccccc4c3c1)-c1ccccc1N2C	1.7	1290	6.12
